How the values were obtained:
TMD8 [1] = test: Induction of apoptosis in human TMD8 cells assessed as viable cells at 10 uM measured after 24 hrs by Annexin V-FITC/ Propidium iodide staining based flow cytometry (reference value: 90.8%); type: functional; details: read-out: Activity
TMD8 [2] = test: Induction of apoptosis in human TMD8 cells assessed as dead cells at 10 uM measured after 24 hrs by Annexin V-FITC/ Propidium iodide staining based flow cytometry (reference value: 0%); type: functional
[3] = Induction of apoptosis in human HBL1 cells assessed as viable cells at 10 uM measured after 24 hrs by Annexin V-FITC/ Propidium iodide staining based flow cytometry (reference value: 88.1%); type: functional; details: read-out: Activity
[4] = Drug concentration in tumor of NCG mouse xenografted with human TMD8 cells at 30 mg/kg/day, ip measured after 13 days; type: ADME, organism-based, Neoplasm; details: time 13 day, read-out: Drug uptake
How it was run: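 TMD8 cells (5 × 10⁶) were implanted subcutaneously into the right flank of 6-week-old female NCG mice. At day 10, when tumors were palpable, mice were randomized into groups of eight. Dosing was ip at 30 mg/kg for 13 consecutive days; controls received HPBCD (20% PEG 400) ip. TGI was based on mean tumor weight of treated versus control groups. Intratumoral drug level was measured after 13 days of dosing.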

[5] = Toxicity in NCG mouse xenografted with human TMD8 cells assessed as diarrhea at 30 mg/kg/day, ip measured for 13 days; details: in vivo, 312 h
OCI-Ly1 [6] = test: Induction of apoptosis in human OCI-Ly1 cells assessed as late apoptotic cells at 5 uM measured after 24 hrs by Annexin V-FITC/ Propidium iodide staining based flow cytometry (reference value: 0.548%); type: functional
[7] = Induction of apoptosis in human HBL1 cells assessed as viable cells at 5 uM measured after 24 hrs by Annexin V-FITC/ Propidium iodide staining based flow cytometry (reference value: 88.1%); type: functional; details: read-out: Activity
[8] = Apparent volume of distribution in CD-1 mouse at 1 mg/kg, iv by LC-MS/MS analysis; type: ADME, organism-based; details: in vivo, read-out: Vz
How it was run: (§1)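 Compound formulated in 5% DMSO + 5% Tween-80 in 90% saline and given to male ICR (CD-1) mice (n = 9) at 10 mg/kg po, 1 mg/kg ip or 1 mg/kg iv. Blood was drawn via the jugular vein at set time points and held on ice. Plasma was separated by centrifugation and stored at −80 °C before PK parameters were derived.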

[9] = target: T1, Mucosa-associated lymphoid tissue lymphoma translocation protein 1 (Homo sapiens, UniProt Q9UDY8); test: Inhibition of N-terminal his-tagged GCN4 leucine zipper fused human MALT1 […] expressed in Escherichia coli using Ac-LVSR-AMC as substrate by HTS assay
T1 sequence (Q9UDY8 whole entry): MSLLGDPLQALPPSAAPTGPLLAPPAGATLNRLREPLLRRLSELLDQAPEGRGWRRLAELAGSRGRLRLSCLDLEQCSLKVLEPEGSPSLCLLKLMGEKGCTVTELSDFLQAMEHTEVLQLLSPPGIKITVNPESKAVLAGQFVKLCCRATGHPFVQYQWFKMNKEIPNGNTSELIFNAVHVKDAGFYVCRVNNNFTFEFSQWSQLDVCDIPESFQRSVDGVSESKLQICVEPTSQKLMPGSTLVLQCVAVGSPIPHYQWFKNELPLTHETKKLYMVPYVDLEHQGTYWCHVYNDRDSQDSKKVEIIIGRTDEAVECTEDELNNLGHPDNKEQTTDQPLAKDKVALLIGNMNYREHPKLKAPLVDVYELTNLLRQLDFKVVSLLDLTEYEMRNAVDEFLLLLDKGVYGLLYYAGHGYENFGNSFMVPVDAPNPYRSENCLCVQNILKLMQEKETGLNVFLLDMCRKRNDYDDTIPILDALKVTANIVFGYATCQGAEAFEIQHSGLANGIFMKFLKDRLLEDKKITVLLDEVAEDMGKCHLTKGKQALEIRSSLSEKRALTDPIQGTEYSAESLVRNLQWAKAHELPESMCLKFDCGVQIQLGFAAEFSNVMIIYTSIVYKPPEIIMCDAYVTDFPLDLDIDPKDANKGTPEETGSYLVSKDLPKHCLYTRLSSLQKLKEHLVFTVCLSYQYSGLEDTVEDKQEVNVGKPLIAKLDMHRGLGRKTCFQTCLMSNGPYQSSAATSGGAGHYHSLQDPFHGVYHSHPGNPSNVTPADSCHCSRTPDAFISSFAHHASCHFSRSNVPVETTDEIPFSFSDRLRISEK

[10] = Half life in CD-1 mouse at 1 mg/kg, iv by LC-MS/MS analysis; type: ADME, organism-based; details: in vivo; how it was run: as §1
TMD8 [11] = test: Induction of apoptosis in human TMD8 cells assessed as increase in cleaved PARP level measured after 12 hrs by Western blot analysis; type: functional, cell-based
How it was run: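 HBL1, TMD8 or OCI-LY1 cells were exposed to DMSO or compound for 12 h. Cleaved PARP and caspase-3 were probed by western blot with HRP-conjugated secondary antibodies and chemiluminescent detection. Each lane held 20−75 μg total protein.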

[12] = Induction of apoptosis in human HBL1 cells assessed as dead cells at 10 uM measured after 24 hrs by Annexin V-FITC/ Propidium iodide staining based flow cytometry (reference value: 2.32%); type: functional
OCI-Ly1 [13] = test: Antiproliferative activity against human OCI-Ly1 cells assessed as inhibition of cell growth incubated for 72 hrs by Celltiter-Glo luminescent assay; type: functional
How it was run: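 Exponentially growing cells were seeded at 1 × 10⁴ per 100 μL. HBL-1 and TMD8 were kept in RPMI with 10% FBS, 2 mM glutamine and 10 mM HEPES; OCI-LY1 in Iscove's medium with 20% FBS; all at 37 °C and 5% CO2. Cells were exposed to DMSO or 2-fold serial dilutions from 100 μM for 72 h, in triplicate on one plate. CellTiter-Glo luminescence was read after 1 h. Growth inhibition was calculated against control, accounting for initial cell number, and GI50 was fitted.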

[14] = Induction of apoptosis in human HBL1 cells assessed as early apoptotic cells at 5 uM measured after 24 hrs by Annexin V-FITC/ Propidium iodide staining based flow cytometry (reference value: 4.85%); type: functional
[15] = Induction of apoptosis in human HBL1 cells assessed as late apoptotic cells at 5 uM measured after 24 hrs by Annexin V-FITC/ Propidium iodide staining based flow cytometry (reference value: 4.77%); type: functional
OCI-Ly1 [16] = test: Induction of apoptosis in human OCI-Ly1 cells assessed as dead cells at 5 uM measured after 24 hrs by Annexin V-FITC/ Propidium iodide staining based flow cytometry (reference value: 0.365%); type: functional
[17] = Tmax in CD-1 mouse at 10 mg/kg, po by LC-MS/MS analysis; type: ADME, organism-based; details: in vivo
How it was run: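 Male ICR (CD-1) mice (n = 9). Compound formulated in 5% DMSO + 5% Tween-80 in 90% saline and dosed 10 mg/kg po, 1 mg/kg ip or 1 mg/kg iv. Blood drawn from the jugular vein at set time points and held on ice. Plasma separated by centrifugation and stored at −80 °C before parameter derivation.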

[18] = Induction of apoptosis in human HBL1 cells assessed as early apoptotic cells at 2 uM measured after 24 hrs by Annexin V-FITC/ Propidium iodide staining based flow cytometry (reference value: 4.85%); type: functional

In the case of `COc1ccc(OC)c(NC(=O)c2sc(=S)n(-c3ccc(C(F)(F)F)cc3)c2NC(=O)CCl)c1`, the viability at 10 µM (TMD8 [1]) is reported as 3.65%, the Activity (TMD8 [2]) is reported as 0.625% and the viability at 10 µM [3] is reported as 6.11%. The concentration at 312 h [4] was 1130 ng/g, the Activity [5] was “Non-Toxic” and the Activity (OCI-Ly1 [6]) was 0.774%. For the same compound, the viability at 5 µM [7] was 38.8%, the Vd [8] was 4.82 L/kg and the IC50 [9] was 5.3 µM. For the same compound, the half-life [10] was 4.6 h, the Activity (TMD8 [11]) was “Dose-Dependent Effect” and the Activity [12] was 1.04%. It also gave a GI50 (OCI-Ly1 [13]) of 10.7 µM, an Activity [14] of 42.1% and an Activity [15] of 17.3%. The Activity (OCI-Ly1 [16]) was 0.204%, the Tmax [17] was 3 h and the Activity [18] was 6.78%.

Reference: ChEMBL document CHEMBL5032510, “Identification of Novel Fused Heteroaromatics-Based MALT1 Inhibitors by High-Throughput Screening to Treat B Cell Lymphoma” (J Med Chem, 2021)
